# Experimental data from ChEMBL document CHEMBL4038284, “Synthesis of novel quinoline-based 4,5-dihydro-1H-pyrazoles as potential anticancer, antifungal, antibacterial and antiprotozoal agents” (Eur J Med Chem, 2017).
# The source made the active and inactive calls. The calls are words filed in the database; no cut-off is given here.
# Assays:
# [1] = system: Trypanosoma cruzi; experiment: Antitrypanosomal activity against Trypanosoma cruzi Tulahuen intracellular amastigote harboring LacZ infected in human U937 cells after 72 hrs by CPRG/Nonidet reagent based spectrophotometric method; type: functional, cell-based; conditions: U-937, 72 h
# Summary of the method: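 U-937 cells at 2.5 × 10^5 cells/mL in RPMI-1640 with 10% serum and 0.1 µg/mL PMA were infected with β-galactosidase-transfected Tulahuen epimastigotes at 5 parasites per cell. Infected cells were exposed to 50, 12.5, 3.125 and 0.78 µg/mL for 72 h. CPRG (100 uM) and 0.1% Nonidet P-40 were added for 3 h, read at 570 nm. EC50 by Probit. Triplicate, at least two experiments; benznidazole as reference.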
# [2] = system: NCI-H226; experiment: Growth inhibition of human NCI-H226 cells at 10 uM incubated for 48 hrs by sulforhodamine B assay; type: functional, cell-based
# Summary of the method: (§1)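 NCI 60-line panel, single 10 μM dose. Cells were grown in RPMI-1640 with 5% FBS and 2 mM L-glutamine and pre-incubated 24 h before compound addition (DMSO stock). Exposure was 48 h at 37 °C, 5% CO2. Cells were fixed with cold TCA (10% final), stained with 0.4% SRB, bound dye dissolved in 10 mM Tris base, A515 read. Growth was taken relative to time-zero and untreated control plates.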
# [3] = system: Klebsiella pneumoniae; experiment: Antibacterial activity against ESBL positive Klebsiella pneumoniae ATCC 700603 after 24 hrs by resazurin dye based microdilution assay; type: functional; conditions: Klebsiella pneumoniae, 700603, 24 h
# Summary of the method: (§2)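 MIC taken as the lowest concentration giving visible inhibition and/or by resazurin (1 mg/mL). Gentamicin was the control. Run in duplicate, repeated at least three times.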
# [4] = system: Candida albicans; experiment: Growth inhibition of Candida albicans ATCC 10231 at 31.25 ug/ml incubated for 48 hrs under dark condition by broth microdilution method relative to control; type: functional; conditions: ATCC 10231, 48 h, read-out: GI
# Summary of the method: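 CLSI M27-A3 broth microdilution in RPMI-1640, DMSO ≤1%. Inoculum 1-5 × 10^3 CFU/mL. Incubated 48 h at 30 °C, dark. % inhibition = 100 − (OD405 test − sterility control)/(OD405 growth control − sterility control), with growth and sterility control wells. Triplicate.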
# [5] = system: SK-MEL-5; experiment: Growth inhibition of human SK-MEL-5 cells at 10 uM incubated for 48 hrs by sulforhodamine B assay; type: functional, cell-based
# Summary of the method: (§3)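 NCI-60 single-dose screen at 10 µM for 48 h. Cells were grown in RPMI-1640 with 5% FBS and 2 mM L-glutamine and preincubated 24 h before compound. Time-zero plates were TCA-fixed at compound addition. After exposure, cells were TCA-fixed, stained with SRB and read at 515 nm. Percentage growth was calculated against time-zero and untreated-control absorbances.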
# [6] = system: HOP-62; experiment: Growth inhibition of human HOP62 cells at 10 uM incubated for 48 hrs by sulforhodamine B assay; type: functional, cell-based
# Summary of the method: (§4)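 NCI 60-cell-line screen at a single 10 µM dose. Cells in RPMI-1640 with 5% FBS and 2 mM L-glutamine, pre-incubated 24 h, then treated for 48 h at 37 °C. TCA fixation, sulforhodamine B staining, absorbance at 515 nm. Percentage growth calculated against time-zero and untreated controls.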
# [7] = system: Staphylococcus aureus; experiment: Antibacterial activity against methicillin-sensitive Staphylococcus aureus ATCC 25923 after 24 hrs by resazurin dye based microdilution assay; type: functional; conditions: ATCC 25923, 24 h; summary of the method: as §2
# [8] = system: SNB-75; experiment: Growth inhibition of human SNB75 cells at 10 uM incubated for 48 hrs by sulforhodamine B assay; type: functional, cell-based; summary of the method: as §3
# [9] = system: HCT-15; experiment: Growth inhibition of human HCT15 cells at 10 uM incubated for 48 hrs by sulforhodamine B assay; type: functional, cell-based; summary of the method: as §4
# [10] = system: DU-145; experiment: Growth inhibition of human DU145 cells at 10 uM incubated for 48 hrs by sulforhodamine B assay; type: functional, cell-based; summary of the method: as §4
# [11] = system: MOLT-4; experiment: Growth inhibition of human MOLT4 cells at 10 uM incubated for 48 hrs by sulforhodamine B assay; type: functional, cell-based; summary of the method: as §1
# [12] = system: OVCAR-3; experiment: Growth inhibition of human OVCAR3 cells at 10 uM incubated for 48 hrs by sulforhodamine B assay; type: functional, cell-based; summary of the method: as §1
# [13] = system: BT-549; experiment: Growth inhibition of human BT549 cells at 10 uM incubated for 48 hrs by sulforhodamine B assay; type: functional, cell-based; summary of the method: as §4
# [14] = system: ACHN; experiment: Growth inhibition of human ACHN cells at 10 uM incubated for 48 hrs by sulforhodamine B assay; type: functional, cell-based; summary of the method: as §4
# [15] = system: OVCAR-8; experiment: Growth inhibition of human OVCAR8 cells at 10 uM incubated for 48 hrs by sulforhodamine B assay; type: functional, cell-based; summary of the method: as §1
# [16] = system: U-937; experiment: Cytotoxicity against human U937 cells after 72 hrs by MTT assay; type: cell-based; conditions: u-937, 72 h
# Summary of the method: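 Exponentially growing U-937 at 1 × 10^5 cells/mL in RPMI-1640 with 10% FBS were exposed to 200, 50, 12.5 and 3.125 µg/mL for 72 h at 37 °C, 5% CO2. MTT for 3 h, stopped with isopropanol/SDS, formazan read at 570 nm, blank-corrected. LC50 by Probit from % viability against untreated cells. Triplicate, at least two independent experiments.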
# [17] = system: Cryptococcus neoformans; experiment: Antifungal activity against Cryptococcus neoformans ATCC 32264 incubated for 48 hrs under dark condition by broth microdilution method; type: functional; conditions: ATCC 32264, 48 h
# Summary of the method: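 CLSI M27-A3 broth microdilution in RPMI-1640, DMSO ≤1%, compounds at 250-0.98 µg/mL final. Inoculum 1-5 × 10^3 CFU/mL. Incubated 48 h at 30 °C in a moist dark chamber, read at OD405. MIC80 and MIC50 taken from % inhibition dose-response curves (mean ± SEM, triplicate). Amphotericin B was the positive control.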
# [18] = system: U-251; experiment: Growth inhibition of human U251 cells at 10 uM incubated for 48 hrs by sulforhodamine B assay; type: functional, cell-based; summary of the method: as §3
# [19] = system: SK-MEL-28; experiment: Growth inhibition of human SK-MEL-28 cells at 10 uM incubated for 48 hrs by sulforhodamine B assay; type: functional, cell-based; summary of the method: as §3
# [20] = system: OVCAR-5; experiment: Growth inhibition of human OVCAR5 cells at 10 uM incubated for 48 hrs by sulforhodamine B assay; type: functional, cell-based; summary of the method: as §1
# [21] = system: UACC-62; experiment: Growth inhibition of human UACC62 cells at 10 uM incubated for 48 hrs by sulforhodamine B assay; type: functional, cell-based; summary of the method: as §3
# [22] = system: SW-620; experiment: Growth inhibition of human SW620 cells at 10 uM incubated for 48 hrs by sulforhodamine B assay; type: functional, cell-based; summary of the method: as §3
# [23] = system: SK-OV-3; experiment: Growth inhibition of human SKOV3 cells at 10 uM incubated for 48 hrs by sulforhodamine B assay; type: functional, cell-based; summary of the method: as §3
# [24] = system: M14; experiment: Growth inhibition of human M14 cells at 10 uM incubated for 48 hrs by sulforhodamine B assay; type: functional, cell-based; summary of the method: as §1
# [25] = system: SF-539; experiment: Growth inhibition of human SF539 cells at 10 uM incubated for 48 hrs by sulforhodamine B assay; type: functional, cell-based; summary of the method: as §1
# [26] = system: PC-3; experiment: Growth inhibition of human PC3 cells at 10 uM incubated for 48 hrs by sulforhodamine B assay; type: functional, cell-based; summary of the method: as §1
# [27] = system: 786-0; experiment: Growth inhibition of human 786-0 cells at 10 uM incubated for 48 hrs by sulforhodamine B assay; type: functional, cell-based; summary of the method: as §4
SMILES,EC50 [1] [µg/mL],growth inhibition (GI) [2],MIC [3] [µg/mL],inhibition of growth at 31.25 µg/mL [4] [%],growth inhibition (GI) [5],growth inhibition (GI) [6],MIC [7] [µg/mL],growth inhibition (GI) [8],growth inhibition (GI) [9],growth inhibition (GI) [10],growth inhibition (GI) [11],growth inhibition (GI) [12],growth inhibition (GI) [13],growth inhibition (GI) [14],growth inhibition (GI) [15],LC50 [16] [µg/mL],MIC50 [17] [µg/mL],MIC80 [17] [µg/mL],growth inhibition (GI) [18],growth inhibition (GI) [19],also measured
Clc1ccc(C2=NN(c3ccccc3)C(c3cccc(Nc4ccnc5cc(Cl)ccc45)c3)C2)cc1 (stereo not given),16.2,inactive,> 1000,4.92,inactive,inactive,> 1000,inactive,inactive,inactive,inactive,inactive,inactive,inactive,inactive,> 200,≥ 250,≥ 250,inactive,inactive,growth inhibition (GI) [20]: inactive; growth inhibition (GI) [21]: inactive; growth inhibition (GI) [22]: inactive; growth inhibition (GI) [23]: inactive; growth inhibition (GI) [24]: inactive; growth inhibition (GI) [25]: inactive; growth inhibition (GI) [26]: inactive; growth inhibition (GI) [27]: inactive
Clc1ccc(C2=NN(c3cc(Cl)cc(Cl)c3)C(c3cccc(Nc4ccnc5cc(Cl)ccc45)c3)C2)cc1 (stereo not given),19.1,inactive,> 1000,13.6,inactive,inactive,> 1000,inactive,inactive,inactive,inactive,inactive,inactive,inactive,inactive,> 200,≥ 250,≥ 250,inactive,inactive,growth inhibition (GI) [20]: inactive; growth inhibition (GI) [21]: inactive; growth inhibition (GI) [22]: inactive; growth inhibition (GI) [23]: inactive; growth inhibition (GI) [24]: inactive; growth inhibition (GI) [25]: inactive; growth inhibition (GI) [26]: inactive; growth inhibition (GI) [27]: inactive
COc1ccc(C2=NN(c3ccccc3)C(c3cccc(Nc4ccnc5cc(Cl)ccc45)c3)C2)cc1 (stereo not given),86.8,inactive,> 1000,13.4,inactive,inactive,> 1000,inactive,inactive,inactive,inactive,inactive,inactive,inactive,inactive,28,≥ 250,≥ 250,inactive,inactive,growth inhibition (GI) [20]: inactive; growth inhibition (GI) [21]: inactive; growth inhibition (GI) [22]: inactive; growth inhibition (GI) [23]: inactive; growth inhibition (GI) [24]: inactive; growth inhibition (GI) [25]: inactive; growth inhibition (GI) [26]: inactive; growth inhibition (GI) [27]: inactive
O=CN1N=C(c2ccc(Cl)cc2)CC1c1cccc(Nc2ccnc3cc(Cl)ccc23)c1 (stereo not given),0.7,Active,> 1000,24.5,Active,Active,> 1000,Active,Active,Active,Active,Active,Active,Active,Active,0.6,31.2,≥ 250,Active,Active,growth inhibition (GI) [20]: Active; growth inhibition (GI) [21]: Active; growth inhibition (GI) [22]: Active; growth inhibition (GI) [23]: Active; growth inhibition (GI) [24]: Active; growth inhibition (GI) [25]: Active; growth inhibition (GI) [26]: Active; growth inhibition (GI) [27]: Active
COc1ccc(C(=O)/C=C/c2cccc(Nc3ccnc4cc(Cl)ccc34)c2)cc1,3.29,Active,> 1000,26.9,Active,Active,> 1000,Active,Active,Active,Active,Active,Active,Active,Active,8.1,≥ 250,≥ 250,Active,Active,growth inhibition (GI) [20]: Active; growth inhibition (GI) [21]: Active; growth inhibition (GI) [22]: Active; growth inhibition (GI) [23]: Active; growth inhibition (GI) [24]: Active; growth inhibition (GI) [25]: Active; growth inhibition (GI) [26]: Active; growth inhibition (GI) [27]: Active
